Source: ChEMBL document CHEMBL1142660, “Optimization and validation of a docking-scoring protocol; application to virtual screening for COX-2 inhibitors” (J Med Chem, 2005)

Experiments:
[1] = biological target: Prostaglandin G/H synthase 1 (Homo sapiens) (UniProt P23219); assay: Inhibition of COX-1 in human immunoassay; design: concentration or dose not given beside the values
[2] = biological target: T1, Prostaglandin G/H synthase 2 (Homo sapiens) (UniProt P35354); assay: Inhibition of COX-2 in human immunoassay; design: concentration or dose not given beside the values
T1 sequence (whole entry): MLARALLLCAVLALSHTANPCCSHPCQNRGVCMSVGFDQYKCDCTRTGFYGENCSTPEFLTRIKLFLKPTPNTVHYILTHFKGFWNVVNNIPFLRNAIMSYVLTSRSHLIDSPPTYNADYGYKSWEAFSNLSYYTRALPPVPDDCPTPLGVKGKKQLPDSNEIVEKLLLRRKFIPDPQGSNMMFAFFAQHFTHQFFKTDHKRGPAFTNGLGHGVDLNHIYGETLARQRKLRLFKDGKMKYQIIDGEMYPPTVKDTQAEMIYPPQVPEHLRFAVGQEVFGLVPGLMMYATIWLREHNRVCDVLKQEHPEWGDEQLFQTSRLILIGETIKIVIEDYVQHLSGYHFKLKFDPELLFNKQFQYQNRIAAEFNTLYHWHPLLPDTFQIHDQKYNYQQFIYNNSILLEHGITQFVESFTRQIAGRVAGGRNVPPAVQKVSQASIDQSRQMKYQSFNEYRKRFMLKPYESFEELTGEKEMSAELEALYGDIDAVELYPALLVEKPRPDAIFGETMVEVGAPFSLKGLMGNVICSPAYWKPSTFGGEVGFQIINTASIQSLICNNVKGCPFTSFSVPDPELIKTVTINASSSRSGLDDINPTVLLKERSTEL
Procedure, shortened: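 Human COX-2 enzyme immunoassay kit, run per the manufacturer's instructions. Each compound was tested at a single concentration of 1 µM, and the read-out was percent inhibition of enzyme activity.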

Sequence of Prostaglandin G/H synthase 1 (Homo sapiens) (P23219 whole entry): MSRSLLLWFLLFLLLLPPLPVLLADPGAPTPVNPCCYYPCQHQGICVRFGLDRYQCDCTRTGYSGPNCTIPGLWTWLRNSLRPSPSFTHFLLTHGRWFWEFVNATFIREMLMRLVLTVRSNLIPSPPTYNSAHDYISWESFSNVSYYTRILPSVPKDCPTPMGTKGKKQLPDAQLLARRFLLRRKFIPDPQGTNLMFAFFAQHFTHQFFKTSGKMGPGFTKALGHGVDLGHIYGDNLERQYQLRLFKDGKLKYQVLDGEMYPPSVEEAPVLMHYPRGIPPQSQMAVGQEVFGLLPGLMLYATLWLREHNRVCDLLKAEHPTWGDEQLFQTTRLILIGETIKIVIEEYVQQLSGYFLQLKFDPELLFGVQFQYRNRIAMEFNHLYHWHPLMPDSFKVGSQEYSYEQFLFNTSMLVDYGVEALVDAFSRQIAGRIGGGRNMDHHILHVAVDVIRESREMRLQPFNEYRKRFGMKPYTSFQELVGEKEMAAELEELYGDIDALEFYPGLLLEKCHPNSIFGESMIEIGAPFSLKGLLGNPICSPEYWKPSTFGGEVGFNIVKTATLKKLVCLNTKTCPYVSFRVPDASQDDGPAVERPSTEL

Row | SMILES | Enzyme inhibition [1] [%] | Enzyme inhibition [2] [%]
1 | NS(=O)(=O)c1ccc(NCc2cnc3ccccc3n2)cc1 | 11 | 54
2 | NS(=O)(=O)c1ccc(NC2=CC(=O)C(=O)c3ccccc32)cc1 | 14 | 27
3 | NS(=O)(=O)c1ccc(Nc2nc(-c3ccccc3)cs2)cc1 | 61 | 29
4 | NS(=O)(=O)c1ccc(CCNS(=O)(=O)c2ccc(Cl)cc2Cl)cc1 | 23 | 30
5 | NS(=O)(=O)c1ccc(CCNS(=O)(=O)c2ccccc2[N+](=O)[O-])cc1 | 61 | 22
6 | NS(=O)(=O)c1ccc(Cl)c(C(=O)Nc2cccc([N+](=O)[O-])c2)c1 | 23 | 57
7 | NS(=O)(=O)c1ccc(N/C=C/C(=O)c2ccncc2)cc1 | 11 | 42
8 | Cc1onc(-c2ccccc2)c1C(=O)Nc1ccc(S(N)(=O)=O)cc1 | 23 | 48
9 | NS(=O)(=O)c1ccc(NC(=S)NC(=O)c2ccc(Cl)cc2Cl)cc1 | 8 | 22
10 | C/C(=N\Nc1ccc(S(N)(=O)=O)cc1)c1ccccn1 | 38 | 39
11 | CS(=O)(=O)c1cc(Nc2ccc(Br)cc2)ncn1 | 14 | 60
12 | NS(=O)(=O)c1ccc(CCNC(=O)c2ccccc2Br)cc1 | 46 | 10
